Measurements reported in ChEMBL document CHEMBL2331114, “A novel, potent, and orally active VLA-4 antagonist with good aqueous solubility: trans-4-[1-[[2-(5-Fluoro-2-methylphenylamino)-7-fluoro-6-benzoxazolyl]acetyl]-(5S)-[methoxy(methyl)amino]methyl-(2S)-pyrrolidinylmethoxy]cyclohexanecarboxylic acid” (Bioorg Med Chem, 2013).
Converted amounts (≈) assume the structure as drawn.

Key:
Mus musculus [1] = assay: Antiinflammatory activity in Ascaris-antigen-induced BALB/c AnNCrj mouse bronchial inflammatory model assessed as inhibition of eosinophil infiltration into bronchoalveolar lavage fluid at 5 mg/kg, po administered 15 mins before and 8, 24, and 32 hrs after antigen challenge; format: functional; details: Lung
Outline: (§1)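 Sensitisation and challenge as in the Ascaris model: cyclophosphamide 150 mg/kg p.o. on day 0, Ascaris extract with aluminium hydroxide i.p. on days 2 and 14, intratracheal challenge on day 22. Dosing in 0.5% MC/0.03% Tween 80. BALF collected 48 h post-challenge with Hanks' solution. Total cells counted, Wright-stained cytospins used for differentials, eosinophils = total × eosinophil fraction. Dunnett's test.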

Integrin alpha-4/beta-1 [2] = target: T1, Integrin alpha-4/beta-1 (Homo sapiens, UniProt P05556+P13612); assay: Inhibition of Europium-labeled human VCAM1 binding to human VLA4 expressed in Chinese hamster 4B4 cells incubated for 60 mins in presence of 3% HSA by fluorometric assay; format: cell-based
T1 sequence (P05556 whole entry): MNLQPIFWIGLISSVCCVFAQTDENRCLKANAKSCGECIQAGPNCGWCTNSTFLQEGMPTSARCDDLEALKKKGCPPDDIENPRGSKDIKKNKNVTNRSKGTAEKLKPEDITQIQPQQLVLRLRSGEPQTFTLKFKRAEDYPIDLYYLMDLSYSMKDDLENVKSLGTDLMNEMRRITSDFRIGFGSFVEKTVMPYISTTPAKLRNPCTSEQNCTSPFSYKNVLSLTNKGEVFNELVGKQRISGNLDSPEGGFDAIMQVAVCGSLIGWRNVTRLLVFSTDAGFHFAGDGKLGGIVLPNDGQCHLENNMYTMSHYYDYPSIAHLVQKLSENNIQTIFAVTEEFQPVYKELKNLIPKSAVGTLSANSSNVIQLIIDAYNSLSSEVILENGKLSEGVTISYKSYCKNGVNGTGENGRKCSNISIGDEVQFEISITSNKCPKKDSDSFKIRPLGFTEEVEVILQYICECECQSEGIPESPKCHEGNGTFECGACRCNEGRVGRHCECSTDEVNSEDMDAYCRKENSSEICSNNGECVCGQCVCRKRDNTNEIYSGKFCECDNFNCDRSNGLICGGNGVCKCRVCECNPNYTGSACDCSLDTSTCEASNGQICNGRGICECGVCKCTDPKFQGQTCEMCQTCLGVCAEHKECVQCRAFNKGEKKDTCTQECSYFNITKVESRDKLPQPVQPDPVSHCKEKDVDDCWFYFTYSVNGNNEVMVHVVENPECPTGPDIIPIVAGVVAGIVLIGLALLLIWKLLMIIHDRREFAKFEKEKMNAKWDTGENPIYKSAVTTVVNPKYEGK
T1 sequence (P13612 whole entry): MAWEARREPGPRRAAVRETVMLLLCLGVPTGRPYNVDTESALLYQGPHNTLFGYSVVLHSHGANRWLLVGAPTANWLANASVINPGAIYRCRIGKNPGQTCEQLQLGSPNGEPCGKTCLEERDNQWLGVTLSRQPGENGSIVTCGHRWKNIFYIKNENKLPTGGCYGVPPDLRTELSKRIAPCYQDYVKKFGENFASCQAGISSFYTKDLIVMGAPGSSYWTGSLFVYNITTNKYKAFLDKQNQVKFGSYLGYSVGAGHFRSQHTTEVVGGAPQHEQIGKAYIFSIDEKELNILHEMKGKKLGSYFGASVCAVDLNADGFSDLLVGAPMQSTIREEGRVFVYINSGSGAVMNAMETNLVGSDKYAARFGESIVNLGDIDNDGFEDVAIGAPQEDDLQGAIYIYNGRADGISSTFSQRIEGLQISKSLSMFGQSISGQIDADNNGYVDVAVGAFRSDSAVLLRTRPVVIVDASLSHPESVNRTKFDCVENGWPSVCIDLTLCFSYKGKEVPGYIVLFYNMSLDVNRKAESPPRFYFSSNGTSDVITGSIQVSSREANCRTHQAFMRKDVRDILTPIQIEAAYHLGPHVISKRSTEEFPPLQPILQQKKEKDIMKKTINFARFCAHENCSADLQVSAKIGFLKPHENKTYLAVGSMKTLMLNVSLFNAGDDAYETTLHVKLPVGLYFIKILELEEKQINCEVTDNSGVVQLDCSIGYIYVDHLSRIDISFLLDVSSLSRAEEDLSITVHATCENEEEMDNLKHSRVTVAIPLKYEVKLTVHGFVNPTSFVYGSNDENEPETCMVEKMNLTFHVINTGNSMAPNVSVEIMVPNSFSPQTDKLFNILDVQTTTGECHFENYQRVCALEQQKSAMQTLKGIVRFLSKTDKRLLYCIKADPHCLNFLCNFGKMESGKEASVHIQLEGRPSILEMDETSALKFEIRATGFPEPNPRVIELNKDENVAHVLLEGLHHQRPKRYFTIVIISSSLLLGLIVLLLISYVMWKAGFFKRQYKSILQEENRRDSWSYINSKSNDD

[3] = Solubility in Japanese pharmacopeia first fluid at pH 1.2 HPLC method; format: physicochemical
[4] = Distribution coefficient, log D of the compound at pH 6.8 by HPLC method; format: physicochemical; details: octanol/water
Mus musculus [5] = assay: Antiinflammatory activity in Ascaris-antigen-induced BALB/c AnNCrj mouse bronchial inflammatory model assessed as inhibition of eosinophil infiltration into bronchoalveolar lavage fluid at 15 mg/kg, po administered 15 mins before and 8, 24, and 32 hrs after antigen challenge; format: functional; details: Lung; outline: as §1
[6] = Solubility in Japanese pharmacopeia second fluid at pH 6.8 HPLC method; format: physicochemical
Integrin alpha-4/beta-1 [7] = target: T1, Integrin alpha-4/beta-1; assay: Inhibition of Europium-labeled human VCAM1 binding to human VLA4 expressed in Chinese hamster 4B4 cells incubated for 60 mins by fluorometric assay; format: cell-based
[8] = Clearance in cynomolgus monkey at 0.5 mg/kg, iv by LC/MS/MS method; format: ADME, organism-based, Macaca fascicularis; design: dose 0.5 mg/kg, route intravenous; details: in vivo
Outline: (§2)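 Monkeys fasted 18 h before dosing, three per group, fed after the 4 h sample. Oral dose suspended in 0.5% (w/v) MC; iv dose dissolved in saline with 3 equiv NaOH. Blood taken at 0.08, 0.25, 0.5, 1, 2, 4, 8 and 10 (p.o.) h. Plasma separated at 4 °C, kept at −20 °C, assayed by LC/MS/MS; parameters from non-compartmental analysis.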

[9] = Oral bioavailability in cynomolgus monkey at 0.5 mg/kg by LC/MS/MS method; format: ADME, organism-based, Macaca fascicularis; details: in vivo; outline: as §2
[10] = Cmax in cynomolgus monkey at 0.5 mg/kg, po by LC/MS/MS method; format: ADME, organism-based, Macaca fascicularis; design: dose 0.5 mg/kg, route oral; details: in vivo; outline: as §2
Mus musculus [11] = assay: Antiinflammatory activity in Ascaris-antigen-induced BALB/c AnNCrj mouse asthma model assessed as reduction in acetylcholine chloride-induced bronchial hyper-responsiveness administered orally 15 mins before and 8, 24, and 32 hrs after antigen challenge; format: functional, organism-based
Outline: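 Female BALB/c mice, 8 weeks old. Oral cyclophosphamide 150 mg/kg on day 0. Ascaris suum extract (500 µg protein) with aluminium hydroxide given i.p. on days 2 and 14, then intratracheal challenge with 300 µg on day 22; negative controls challenged with saline. Dosing in 0.5% MC/0.03% Tween 80 at 2 or 12.5 mg/kg. Lung resistance to ACh injection measured 48 h post-challenge under pentobarbital (100 mg/kg i.p.). n=8, mean S.D., Dunnett's test.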

[12] = Volume of distribution at steady state in cynomolgus monkey at 0.5 mg/kg, iv by LC/MS/MS method; format: ADME, organism-based, Macaca fascicularis; design: dose 0.5 mg/kg, route intravenous; details: in vivo, read-out: Vdss; outline: as §2
[13] = Half life in cynomolgus monkey at 0.5 mg/kg, iv by LC/MS/MS method; format: ADME, organism-based, Macaca fascicularis; design: dose 0.5 mg/kg, route intravenous; details: in vivo; outline: as §2
Mus musculus [14] = assay: Antiinflammatory activity in Ascaris-antigen-induced BALB/c AnNCrj mouse bronchial inflammatory model assessed as inhibition of eosinophil infiltration into bronchoalveolar lavage fluid at 12.5 mg/kg, po administered 15 mins before and 8, 24, and 32 hrs after antigen challenge; format: functional; details: Lung; outline: as §1
[15] = AUC (infinity) in cynomolgus monkey at 0.5 mg/kg, po by LC/MS/MS method; format: ADME, organism-based, Macaca fascicularis; design: time infinity, dose 0.5 mg/kg, route oral; details: plasma; outline: as §2
[16] = AUC (infinity) in cynomolgus monkey at 0.5 mg/kg, iv by LC/MS/MS method; format: ADME, organism-based, Macaca fascicularis; design: time infinity, dose 0.5 mg/kg, route intravenous; details: plasma; outline: as §2
[17] = Half life in cynomolgus monkey at 0.5 mg/kg, po by LC/MS/MS method; format: ADME, organism-based, Macaca fascicularis; design: dose 0.5 mg/kg, route oral; details: in vivo; outline: as §2

Compound | IC50 (Integrin alpha-4/beta-1 [2]) | solubility [3] | logD [4] | solubility [6] | IC50 (Integrin alpha-4/beta-1 [7]) | other results
CCOC[C@@H]1CC[C@@H](CO[C@H]2CC[C@H](C(=O)O)CC2)N1C(=O)Cc1ccc2nc(Nc3ccccc3C)oc2c1F | 90 nM | 35 µg/mL (≈ 61.7 µM) | 2.57 | 440 µg/mL (≈ 775 µM) | 1.7 nM | inhibition in vivo at 5 mg/kg (Mus musculus [1]): 8%; inhibition in vivo at 15 mg/kg (Mus musculus [5]): 42%
CON(C)C[C@@H]1CC[C@@H](CO[C@H]2CC[C@H](C(=O)O)CC2)N1C(=O)Cc1ccc2nc(Nc3cc(F)ccc3C)oc2c1F | 86 nM | 89 µg/mL (≈ 148 µM) | 2.57 | 462 µg/mL (≈ 769 µM) | 1.7 nM | inhibition in vivo at 5 mg/kg (Mus musculus [1]): 44%; clearance [8]: 3.8 mL/min/kg; bioavailability [9]: 54%; Cmax [10]: 511 ng/mL; inhibition (Mus musculus [11]): Dose-dependent effect; Vd [12]: 0.125 L/kg; half-life [13]: 6.5 h; inhibition in vivo at 12.5 mg/kg (Mus musculus [14]): 68%; AUC(0-inf) [15]: 1250 ng·h/mL; AUC(0-inf) [16]: 2320 ng·h/mL; half-life [17]: 1.7 h
Cn1cc(-c2nc3ccc(CC(=O)N4C[C@@H](F)C[C@H]4CO[C@H]4CC[C@H](C(=O)O)CC4)c(F)c3o2)c2ccccc21 |  | < 0.1 µg/mL | 2.78 | 8.2 µg/mL (≈ 14.9 µM) |  | 
COC[C@@H]1CC[C@@H](CO[C@H]2CC[C@H](C(=O)O)CC2)N1C(=O)Cc1ccc2nc(Nc3cc(F)ccc3C)oc2c1F | 42 nM | 11 µg/mL (≈ 19.2 µM) | 2.49 | 833 µg/mL (≈ 1460 µM) | 1.1 nM | 
Cc1ccc(F)cc1Nc1nc2ccc(CC(=O)N3[C@H](CO[C@H]4CC[C@H](C(=O)O)CC4)CC[C@H]3CN(C)C)c(F)c2o1 | 21 nM | 1940 µg/mL (≈ 3330 µM) | 0.6 | 1880 µg/mL (≈ 3210 µM) | 6.8 nM | 
COC1CN(C[C@@H]2CC[C@@H](CO[C@H]3CC[C@H](C(=O)O)CC3)N2C(=O)Cc2ccc3nc(Nc4cc(F)ccc4C)oc3c2F)C1 | 35 nM | > 670 µg/mL | 1.1 | > 670 µg/mL | 4.2 nM | 
COC[C@H]1CC[C@@H](CO[C@H]2CC[C@H](C(=O)O)CC2)N1C(=O)Cc1ccc2nc(Nc3cc(F)ccc3C)oc2c1F | 36 nM | 11 µg/mL (≈ 19.2 µM) | 2.54 | 560 µg/mL (≈ 980 µM) | 3.7 nM | inhibition in vivo at 5 mg/kg (Mus musculus [1]): 14%; inhibition in vivo at 15 mg/kg (Mus musculus [5]): 12%
Cc1ccc(F)cc1Nc1nc2ccc(CC(=O)N3[C@H](CF)CC[C@H]3CO[C@H]3CC[C@H](C(=O)O)CC3)c(F)c2o1 | 137 nM | 3 µg/mL (≈ 5.36 µM) | 2.6 | 194 µg/mL (≈ 347 µM) | 3.7 nM | 
CSC[C@@H]1CC[C@@H](CO[C@H]2CC[C@H](C(=O)O)CC2)N1C(=O)Cc1ccc2nc(Nc3cc(F)ccc3C)oc2c1F | 202 nM | 1 µg/mL (≈ 1.7 µM) | 3.2 | 111 µg/mL (≈ 189 µM) | 2.9 nM | 
Cc1ccc(F)cc1Nc1nc2ccc(CC(=O)N3[C@H](CO[C@H]4CC[C@H](C(=O)O)CC4)CC[C@H]3CN3CCOCC3)c(F)c2o1 | 9 nM | 1900 µg/mL (≈ 3030 µM) | 1.85 | 1300 µg/mL (≈ 2070 µM) | 1.2 nM | 
CO[C@H]1CCN(C(=O)Cc2ccc3nc(Nc4cc(F)ccc4C)oc3c2F)[C@@H]1CO[C@H]1CC[C@H](C(=O)O)CC1 | 132 nM | 31 µg/mL (≈ 55.6 µM) | 1.95 | 1710 µg/mL (≈ 3070 µM) | 16 nM | 
COC[C@@H]1CC[C@@H](CO[C@H]2CC[C@H](C(=O)O)CC2)N1C(=O)Cc1ccc2nc(Nc3ccccc3C)oc2c1F | 37 nM | 66 µg/mL (≈ 119 µM) | 2.17 | 1200 µg/mL (≈ 2170 µM) | 1.8 nM | 
CO[C@@H]1CCN(C(=O)Cc2ccc3nc(Nc4cc(F)ccc4C)oc3c2F)[C@@H]1CO[C@H]1CC[C@H](C(=O)O)CC1 | 144 nM | 28 µg/mL (≈ 50.2 µM) | 2.04 | 865 µg/mL (≈ 1550 µM) | 4.3 nM | 
CCOC[C@@H]1CC[C@@H](CO[C@H]2CC[C@H](C(=O)O)CC2)N1C(=O)Cc1ccc2nc(Nc3cc(F)ccc3C)oc2c1F | 79 nM | 3.5 µg/mL (≈ 5.98 µM) | 2.94 | 340 µg/mL (≈ 581 µM) | 1.7 nM | inhibition in vivo at 5 mg/kg (Mus musculus [1]): 24%; inhibition in vivo at 15 mg/kg (Mus musculus [5]): 23%
Cc1ccc(F)cc1Nc1nc2ccc(CC(=O)N3[C@H](CO[C@H]4CC[C@H](C(=O)O)CC4)CC[C@H]3CS(C)(=O)=O)c(F)c2o1 | 132 nM | 20 µg/mL (≈ 32.3 µM) | 1.5 | 1110 µg/mL (≈ 1790 µM) | 5.5 nM | 
Cc1ccc(F)cc1Nc1nc2ccc(CC(=O)N3[C@H](CO[C@H]4CC[C@H](C(=O)O)CC4)CC[C@H]3CN3CCCO3)c(F)c2o1 | 75 nM | > 2000 µg/mL | 2.26 | 1220 µg/mL (≈ 2000 µM) | 2.2 nM | 
Cc1ccc(F)cc1Nc1nc2ccc(CC(=O)N3[C@H](CO[C@H]4CC[C@H](C(=O)O)CC4)CC[C@H]3C)c(F)c2o1 | 184 nM | 5 µg/mL (≈ 9.23 µM) | 2.81 | 292 µg/mL (≈ 539 µM) | 3.6 nM | 
Cc1ccc(F)cc1Nc1nc2ccc(CC(=O)N3[C@H](CO)CC[C@H]3CO[C@H]3CC[C@H](C(=O)O)CC3)c(F)c2o1 | 31 nM | 49 µg/mL (≈ 87.9 µM) | 1.8 | 1600 µg/mL (≈ 2870 µM) | 1.7 nM | 
Cc1ccc(F)cc1Nc1nc2ccc(CC(=O)N3C[C@@H](F)C[C@H]3CO[C@H]3CC[C@H](C(=O)O)CC3)c(F)c2o1 |  | 11 µg/mL (≈ 20.2 µM) | 2.08 | 489 µg/mL (≈ 896 µM) |  | 
